The record followed here is ChEMBL document CHEMBL5230175, “The war on hTG2: warhead optimization in small molecule human tissue transglutaminase inhibitors” (RSC Med Chem, 2023).

In series [1] the target is T1, Protein-glutamine gamma-glutamyltransferase 6 (Homo sapiens) (UniProt O95932).
T1 sequence (whole entry): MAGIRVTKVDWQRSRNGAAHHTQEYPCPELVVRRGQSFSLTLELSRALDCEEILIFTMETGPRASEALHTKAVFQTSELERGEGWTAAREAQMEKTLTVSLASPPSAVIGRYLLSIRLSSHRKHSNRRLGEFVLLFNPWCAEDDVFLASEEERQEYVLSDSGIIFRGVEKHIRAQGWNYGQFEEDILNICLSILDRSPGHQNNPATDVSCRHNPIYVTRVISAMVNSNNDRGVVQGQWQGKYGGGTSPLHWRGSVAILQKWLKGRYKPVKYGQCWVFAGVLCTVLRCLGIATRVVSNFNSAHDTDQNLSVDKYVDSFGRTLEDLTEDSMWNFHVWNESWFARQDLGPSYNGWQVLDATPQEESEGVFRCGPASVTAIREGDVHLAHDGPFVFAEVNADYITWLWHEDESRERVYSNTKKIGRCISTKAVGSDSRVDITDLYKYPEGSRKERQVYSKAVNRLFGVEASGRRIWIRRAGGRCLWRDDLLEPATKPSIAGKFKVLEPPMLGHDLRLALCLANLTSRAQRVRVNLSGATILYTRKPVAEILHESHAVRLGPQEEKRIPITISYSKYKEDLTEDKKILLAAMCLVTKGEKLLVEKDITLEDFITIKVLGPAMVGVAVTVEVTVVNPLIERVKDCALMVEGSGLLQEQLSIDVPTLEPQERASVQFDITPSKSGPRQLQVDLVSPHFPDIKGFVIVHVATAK
In words: Irreversible inhibition of human TG6 using Cbz-Glu-(gamma-p-nitrophenylester)Gly (AL5) as substrate assessed as substrate hydrolysis by measuring observed binding constant incubated for 60 mins by colorimetric assay.

For series [2], the target named is T2, Protein-glutamine gamma-glutamyltransferase E (Homo sapiens) (UniProt Q08188).
T2 sequence (whole entry): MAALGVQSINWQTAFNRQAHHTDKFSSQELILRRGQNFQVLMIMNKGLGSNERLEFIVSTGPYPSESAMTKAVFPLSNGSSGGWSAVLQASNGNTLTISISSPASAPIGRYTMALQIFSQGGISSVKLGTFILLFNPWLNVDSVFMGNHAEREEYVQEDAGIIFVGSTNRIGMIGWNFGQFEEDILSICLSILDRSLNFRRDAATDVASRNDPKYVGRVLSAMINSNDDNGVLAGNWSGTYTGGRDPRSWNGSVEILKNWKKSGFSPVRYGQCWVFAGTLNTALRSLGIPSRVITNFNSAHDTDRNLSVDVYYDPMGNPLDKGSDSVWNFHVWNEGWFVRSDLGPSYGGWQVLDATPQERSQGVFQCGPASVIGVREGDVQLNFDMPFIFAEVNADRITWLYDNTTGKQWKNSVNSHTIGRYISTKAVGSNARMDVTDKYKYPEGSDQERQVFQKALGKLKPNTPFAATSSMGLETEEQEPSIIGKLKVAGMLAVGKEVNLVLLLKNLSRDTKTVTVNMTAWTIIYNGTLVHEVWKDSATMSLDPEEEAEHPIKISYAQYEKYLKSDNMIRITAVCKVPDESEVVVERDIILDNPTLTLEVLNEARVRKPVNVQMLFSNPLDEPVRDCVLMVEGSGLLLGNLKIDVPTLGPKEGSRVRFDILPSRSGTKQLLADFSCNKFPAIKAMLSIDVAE
Description: Reversible inhibition of activated human TG3 using peptidic FRET-quenched probe A101 as substrate by fluorescence based assay relative to control. Conditions: concentration not given here.

The target of series [3] is T3, Protein-glutamine gamma-glutamyltransferase (Homo sapiens) (UniProt P21980).
T3 sequence (whole entry): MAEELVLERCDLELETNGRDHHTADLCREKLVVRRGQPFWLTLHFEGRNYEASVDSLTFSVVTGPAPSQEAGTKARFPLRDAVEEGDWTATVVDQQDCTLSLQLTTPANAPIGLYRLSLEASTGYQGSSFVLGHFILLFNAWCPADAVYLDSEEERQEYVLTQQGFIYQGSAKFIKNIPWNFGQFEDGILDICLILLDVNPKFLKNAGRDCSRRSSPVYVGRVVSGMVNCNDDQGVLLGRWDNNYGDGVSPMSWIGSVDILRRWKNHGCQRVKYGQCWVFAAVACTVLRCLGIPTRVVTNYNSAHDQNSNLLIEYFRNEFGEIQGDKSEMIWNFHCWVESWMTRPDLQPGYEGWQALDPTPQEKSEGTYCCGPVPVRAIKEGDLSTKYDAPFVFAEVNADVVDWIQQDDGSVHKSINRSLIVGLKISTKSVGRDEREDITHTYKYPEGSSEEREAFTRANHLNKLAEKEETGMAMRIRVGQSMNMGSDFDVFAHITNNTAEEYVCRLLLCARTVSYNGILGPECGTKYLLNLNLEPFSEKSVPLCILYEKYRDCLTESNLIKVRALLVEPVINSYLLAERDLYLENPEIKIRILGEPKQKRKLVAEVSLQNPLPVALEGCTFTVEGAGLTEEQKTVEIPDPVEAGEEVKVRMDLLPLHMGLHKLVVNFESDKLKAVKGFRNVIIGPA
In words: Inhibition of human recombinant tissue transglutaminase expressed in Escherichia coli using Cbz-Glu-(gamma-p-nitrophenylester)Gly (AL5) as substrate assessed as substrate hydrolysis by measuring Kinact incubated for 20 mins by colorimetric analysis.

Series [4] has as its target T3, Protein-glutamine gamma-glutamyltransferase (Homo sapiens). In words: Irreversible inhibition of human recombinant tissue transglutaminase expressed in Escherichia coli using Cbz-Glu-(gamma-p-nitrophenylester)Gly (AL5) as substrate assessed as substrate hydrolysis by measuring Kinact/Ki ratio incubated for 20 mins by colorimetric analysis.
In series [5] the target is T4, Protein-glutamine gamma-glutamyltransferase (Homo sapiens, UniProt P21980).
T4 sequence (P21980 whole entry): T3 sequence (whole entry)
Description: Irreversible inhibition of human recombinant tissue transglutaminase expressed in Escherichia coli using Cbz-Glu-(gamma-p-nitrophenylester)Gly (AL5) as substrate assessed as substrate hydrolysis by measuring KI incubated for 20 mins by colorimetric analysis.

For series [6], the target named is T3, Protein-glutamine gamma-glutamyltransferase (Homo sapiens). In words: Irreversible inhibition of human recombinant tissue transglutaminase expressed in Escherichia coli using Cbz-Glu-(gamma-p-nitrophenylester)Gly (AL5) as substrate assessed as substrate hydrolysis by measuring Kinact/Ki ratio by linear regression analysis. The method, boiled down:
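For TG2/AL5 under Kitz–Wilson conditions (100 μM AL5, pH 6.9 MOPS, 25 °C, 405 nm), kinact/KI was taken from simple linear regression of kobs against corrected inhibitor concentration at the lowest inhibitor concentrations.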

A short description of series [7]: Ratio of Kinact/Ki for inhibition of human tissue transglutaminase assessed as substrate hydrolysis to corrected second order rate constant (K2 corrected) for GSH reactivity in aqueous buffer assessed as GSH adduct formation. The class given is physicochemical.

Molecules are shown by their SMILES.

One may read the inhibition as the share of the control response that was lost under treatment. Higher therefore signals a response far below the control.

With `C=CC(=O)NCC(=O)N1CCN(C(=O)C23CC4CC(CC(C4)C2)C3)CC1`, the K in series [1] turned out to be 0.02 min⁻¹. Also, the inhibition in series [2] turned out to be 59.1%.

Take `O=C(CCl)NCC(=O)N1CCN(C(=O)C23CC4CC(CC(C4)C2)C3)CC1`: in series [3], the Kinact stood at 1.23 min⁻¹. For the same molecule, in series [2], the inhibition is 41.5%. Moreover, the Ratio in series [4] is 8050 10^3/M/min; in series [6] it was 4540 10^3/M/min; in series [7] it was 5.437. In series [5], the Ki worked out at 150 nM.
